For one data set, the system named is K562. Kind of data set: Cytotoxicity against human K562 cells after 72 hrs by MTT assay. Type of data set: functional, cell-based. As to conditions: K562, 72 h. The procedure, abridged: (§1)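 Tumour cells plated at 10⁵ cells/mL (adherent) or 3 × 10⁵ cells/mL (leukaemias) in medium with fetal bovine serum, 2 mM glutamine, penicillin/streptomycin, 37 °C, 5% CO₂. Compounds ([…], 0.1% DMSO) added for 72 h; MTT (5 mg/mL stock) added at 69 h, formazan dissolved in DMSO after 3 h, read at 595 nm. IC50 with 95% CI from nonlinear regression, two experiments.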

The subject of a further data set is NCI-H292. Kind of data set: Cytotoxicity against human NCI-H292 cells after 72 hrs by MTT assay. The class given is functional, cell-based. The following applies: NCI-H292, 72 h. The procedure, abridged:
as §1
(In general: Tetrazolium dyes change colour on reduction, which living cells bring about.)

A further data set concerns HT-29. Kind of data set: Cytotoxicity against human HT-29 cells after 72 hrs by MTT assay. The class given is functional, cell-based. The following applies: HT-29, 72 h. The procedure, abridged: as §1
The next data set concerns MCF7. Kind of data set: Cytotoxicity against human MCF7 cells after 72 hrs by MTT assay. Type of data set: functional, cell-based. The following applies: MCF7, 72 h.
Another data set relates to HL-60. Kind of data set: Cytotoxicity against human HL60 cells after 72 hrs by MTT assay. Type of data set: functional, cell-based. As to conditions: HL-60, 72 h. The method in brief: as §1
A short description of data set [1]: Antiinflammatory activity in Balb/c mouse peritoneal macrophages assessed as reduction in LPS-induced nitric oxide production at 3.1 ug/ml after 24 hrs by Griess method relative to control. The class given is functional, Peritoneal macrophage cell. The procedure, abridged:
(§2)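 Thioglycollate-elicited (2.5 mL 3%, i.p., 72 h) peritoneal cells from Balb/c mice, viability checked by trypan blue, cultured at 5 × 10⁶ cells/mL in RPMI-1640 + 10% FBS; non-adherent cells removed after 2 h at 37 °C, 5% CO₂. Adherent macrophages treated with compound plus LPS (1 µg/mL) 24 h; supernatant collected. Mean ± SD of three independent experiments; ANOVA with Newman-Keuls versus medium-only cells.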

A short description of data set [2]: Antiinflammatory activity in Balb/c mouse peritoneal macrophages assessed as reduction in LPS-induced TNF-alpha production at 3.1 ug/ml after 24 hrs by ELISA relative to control. The class given is functional, Peritoneal macrophage cell. The method in brief: as §2
For orientation: ELISA stands for enzyme-linked immunosorbent assay.

Data set [3] in a line: Cytotoxicity against LPS-stimulated Balb/c mouse peritoneal macrophages assessed as cell viability at 25 ug/ml after 24 hrs by MTT assay relative to control. Type of data set: cell-based, Peritoneal macrophage cell. As to conditions: read-out: Activity. The procedure, abridged: (§3)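 Adherent thioglycollate-elicited Balb/c peritoneal macrophages exposed 24 h to compound (3.1–25.0 µg/mL) and/or LPS (1 µg/mL), then MTT (5 mg/mL stock) added for 4 h; formazan dissolved in DMSO, absorbance 550 nm. Cell death % = (1 − A_test/A_control) × 100. Quadruplicate wells, three independent experiments; mean ± SD.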

Data set [4] can be described thus: Cytotoxicity against LPS-stimulated Balb/c mouse peritoneal macrophages assessed as cell viability at 6.2 ug/ml after 24 hrs by MTT assay relative to control. The class given is cell-based, Peritoneal macrophage cell. As to conditions: read-out: Activity. The procedure, abridged:
as §3

Data set [5] can be described thus: Cytotoxicity against LPS-stimulated Balb/c mouse peritoneal macrophages assessed as cell viability at 3.1 ug/ml after 24 hrs by MTT assay relative to control. The class given is cell-based, Peritoneal macrophage cell. As to conditions: read-out: Activity. The procedure, abridged:
as §3

Data set [6] in a line: Cytotoxicity against LPS-stimulated Balb/c mouse peritoneal macrophages assessed as cell viability after 24 hrs by MTT assay. Type of data set: cell-based. As to conditions: peritoneal macrophage cell. The method in brief: as §3
Data set [7] in a line: Cytotoxicity against LPS-stimulated Balb/c mouse peritoneal macrophages assessed as cell viability at 12.5 ug/ml after 24 hrs by MTT assay relative to control. Type of data set: cell-based, Peritoneal macrophage cell. The following applies: read-out: Activity. The method in brief:
as §3

Converted amounts (≈) assume the structure as drawn. Where only a bound is given, the exact number is not on record here.

As usually defined, the IC50 is the point on the concentration scale where inhibition reaches its midpoint. `CCCCC[C@@H]1CC=CC(=O)O1`: the IC50 came to 20.2 µg/mL (≈ 120 µM) with K562; 11.3 µg/mL (≈ 67.2 µM) in the data set with NCI-H292; 22.6 µg/mL (≈ 134 µM) with HT-29; 60 µg/mL (≈ 357 µM) with MCF7; 16 µg/mL (≈ 95.1 µM) in the data set on HL-60.

For the compound `O=C1C=CCC(COc2ccccc2)O1` (configuration not stated), the IC50 in the data set with K562 amounted to 2.9 µg/mL (≈ 14.2 µM); in the data set with NCI-H292, 0.8 µg/mL (≈ 3.92 µM); with HT-29, 4.4 µg/mL (≈ 21.5 µM); with MCF7, 22.5 µg/mL (≈ 110 µM); with HL-60 it was 5.4 µg/mL (≈ 26.4 µM). Besides, the results for the Activity in data set [1], in data set [2] and in data set [6] were 5.2 µM, 112.4 pg/mL and “Dose-dependent effect”, respectively. In addition, the viability at 24 h, 25 ug/ml in data set [3] was found to be 0%. The viability at 24 h, 6.2 ug/ml in data set [4] amounted to 47.3%. The viability at 24 h, 3.1 ug/ml in [5] turned out to be 93%. Besides, in data set [7], the viability at 24 h, 12.5 ug/ml is 0%.

Take `COc1cccc2c1C(=O)c1c(O)c3c(c(O)c1C2=O)C[C@@](O)(C(=O)CO)C[C@@H]3O[C@H]1C[C@H](N)[C@H](O)[C@H](C)O1` [DOXORUBICIN]: the values for the IC50 in the data set with K562 and in the data set on NCI-H292 were 0.26 µg/mL (≈ 0.478 µM) and 0.02 µg/mL (≈ 0.0368 µM), respectively.

As for `C=CCOCC1CC=CC(=O)O1` (configuration not stated), the IC50 came out at 50 µg/mL (≈ 297 µM) with K562; 16.6 µg/mL (≈ 98.7 µM) with NCI-H292; 18.4 µg/mL (≈ 109 µM) in the data set with HT-29; 44.6 µg/mL (≈ 265 µM) with MCF7; 25.5 µg/mL (≈ 152 µM) with HL-60. Besides, the Activity is 2.7 µM in data set [1], 210 pg/mL in [2] and “Dose-dependent effect” in data set [6]. Further, the viability at 24 h, 25 ug/ml in [3] was 7.7%. For the same compound, the viability at 24 h, 6.2 ug/ml in data set [4] was determined as 77.2%. In data set [5], the viability at 24 h, 3.1 ug/ml stood at 100%. In addition, the viability at 24 h, 12.5 ug/ml in [7] turned out to be 51.1%.

Consider `O=C1C=CCC(c2ccccc2)O1` (configuration not stated), for which the IC50 in the data set with K562 amounted to 8.9 µg/mL (≈ 51.1 µM); with NCI-H292 it was 9.1 µg/mL (≈ 52.2 µM); with HT-29, 10.9 µg/mL (≈ 62.6 µM); in the data set with MCF7 it was 22.9 µg/mL (≈ 131 µM); in the data set on HL-60, 13.2 µg/mL (≈ 75.8 µM). The viability at 24 h, 25 ug/ml in [3] is 7.4%. Also, the viability at 24 h, 6.2 ug/ml in data set [4] worked out at 30.9%. The viability at 24 h, 3.1 ug/ml in data set [5] turned out to be 34.5%. For the same compound, the Activity result in data set [6] is “Dose-dependent effect”. Also, the viability at 24 h, 12.5 ug/ml in data set [7] came out at 1%.

Consider `C=CCCC1CC=CC(=O)O1` (configuration not stated), for which the IC50 in the data set on NCI-H292, with HT-29 and in the data set on MCF7 was over 100 µg/mL throughout. Moreover, the viability at 24 h, 25 ug/ml in [3] amounted to 2.5%. Further, the viability at 24 h, 6.2 ug/ml in data set [4] was 45.4%. For the same compound, the viability at 24 h, 3.1 ug/ml in data set [5] was found to be 57%. Moreover, the Activity result in data set [6] is recorded as “Dose-dependent effect”. For the same compound, the viability at 24 h, 12.5 ug/ml in data set [7] is 19.7%.

`CCC1CC=CC(=O)O1` (configuration not stated): the IC50 in the data set with NCI-H292, in the data set on HT-29 and with MCF7 was over 100 µg/mL each time.

The values above are taken from ChEMBL document CHEMBL3124852, “Synthesis and evaluation of (-)-Massoialactone and analogues as potential anticancer and anti-inflammatory agents” (Eur J Med Chem, 2014).
